From ChEMBL document CHEMBL5385966, “Synthesis and biological evaluation of new naphthalimide-thiourea derivatives as potent antimicrobial agents active against multidrug-resistant Staphylococcus aureus and Mycobacterium tuberculosis” (RSC Med Chem, 2024)
In brackets after ≈: the same amount, converted by molar mass. Activity calls are given as the source filed them. The rule behind the calls is not given here.

Experiments:
Mycobacteroides chelonae = experiment: Antimycobacterial activity against Mycobacteroides chelonae ATCC 35752 assessed as bacterial growth inhibition incubated for 72 hrs by resazurin dye based broth microdilution method; type: functional, organism-based
In short: (§1)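 Broth microdilution in Middlebrook 7H9 with 10% ADC-Tween-80 (0.2% glycerol, 0.05% Tween-80), inoculum ~10⁶ cfu/mL. Compounds came from 10 mg/mL DMSO stocks and were tested as two-fold serial dilutions at 37 °C, 7 days for M. tuberculosis H37Rv and 72 h for NTM. Growth was read visually with PrestoBlue resazurin dye; MIC was the lowest concentration preventing growth. Triplicate determinations, each in duplicate.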

[1] = system: Mycolicibacterium fortuitum; experiment: Antimycobacterial activity against Mycobacterium fortuitum ATCC 6841 assessed as bacterial growth inhibition incubated for 72 hrs by resazurin dye based broth microdilution method; type: functional, organism-based; in short: as §1
Pseudomonas aeruginosa = experiment: Antibacterial activity against Pseudomonas aeruginosa ATCC 27853 assessed as bacterial growth inhibition incubated for 16 to 18 hrs by CLSI based antibiotic susceptibility testing method; type: functional, organism-based; conditions: time 16-18 hrs
In short: (§2)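 Broth microdilution in cation-adjusted Mueller-Hinton broth. Compounds were tested at […], with levofloxacin as reference and medium-only controls. Plates were incubated at 37 °C for 16-18 h. MIC was the lowest concentration with no visible growth; three independent determinations, each in duplicate.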

Staphylococcus aureus = experiment: Antibacterial activity against Staphylococcus aureus ATCC 29213 assessed as bacterial growth inhibition incubated for 16 to 18 hrs by CLSI based antibiotic susceptibility testing method; type: functional; conditions: time 16-18 hrs; in short: as §2
Klebsiella pneumoniae = experiment: Antibacterial activity against Klebsiella pneumoniae BAA 1705 assessed as bacterial growth inhibition incubated for 16 to 18 hrs by CLSI based antibiotic susceptibility testing method; type: functional, organism-based; conditions: time 16-18 hrs; in short: as §2
[2] = system: Mycobacterium tuberculosis; experiment: Antimycobacterial activity against Mycobacterium tuberculosis H37Rv ATCC 27294 assessed as bacterial growth inhibition incubated for 7 days by resazurin dye based broth microdilution method; type: functional; conditions: H37Rv ATCC 27294, 168 h, time 7 day; in short: as §1
Acinetobacter baumannii = experiment: Antibacterial activity against Acinetobacter baumannii BAA 1605 assessed as bacterial growth inhibition incubated for 16 to 18 hrs by CLSI based antibiotic susceptibility testing method; type: functional, organism-based; conditions: time 16-18 hrs; in short: as §2
Escherichia coli = experiment: Antibacterial activity against Escherichia coli ATCC 25922 assessed as bacterial growth inhibition incubated for 16 to 18 hrs by CLSI based antibiotic susceptibility testing method; type: functional, organism-based; conditions: time 16-18 hrs; in short: as §2
[3] = system: Mycobacteroides abscessus; experiment: Antimycobacterial activity against Mycobacterium abscessus ATCC 19977 assessed as bacterial growth inhibition incubated for 72 hrs by resazurin dye based broth microdilution method; type: functional, organism-based; in short: as §1

Compound | growth inhibition (GI) (Mycobacteroides chelonae) | growth inhibition (GI) [1] | growth inhibition (GI) (Pseudomonas aeruginosa) | MIC (Staphylococcus aureus) | growth inhibition (GI) (Klebsiella pneumoniae) | MIC [2] | growth inhibition (GI) (Acinetobacter baumannii) | growth inhibition (GI) (Escherichia coli) | growth inhibition (GI) [3]
Cc1ccc(NC(=S)N2CCN(C(=O)CCN3C(=O)c4cccc5cccc(c45)C3=O)CC2)cc1 | inactive | inactive | inactive | > 64 µg/mL | inactive | > 64 µg/mL | inactive | inactive | inactive
CC(C)NC(=S)N1CCN(CCN2C(=O)c3cccc4cccc(c34)C2=O)CC1 | inactive | inactive | inactive | > 64 µg/mL | inactive | > 64 µg/mL | inactive | inactive | inactive
COc1ccc(NC(=S)N2CCN(C(=O)CN3C(=O)c4cccc5cccc(c45)C3=O)CC2)cc1 | inactive | inactive | inactive | > 64 µg/mL | inactive | 64 µg/mL (≈ 131 µM) | inactive | inactive | inactive
O=C(CN1C(=O)c2cccc3cccc(c23)C1=O)NC1CCN(C(=S)NC2CCCC2)CC1 | inactive | inactive | inactive | > 64 µg/mL | inactive | > 64 µg/mL | inactive | inactive | inactive
O=C(Nc1ccc(Cl)cc1)N1CCN(CCN2C(=O)c3cccc4cccc(c34)C2=O)CC1 | inactive | inactive | inactive | > 64 µg/mL | inactive | 8 µg/mL (≈ 17.3 µM) | inactive | inactive | inactive
CO[C@H]1/C=C/O[C@@]2(C)Oc3c(C)c(O)c4c(O)c(c(/C=N/N5CCN(C)CC5)c(O)c4c3C2=O)NC(=O)/C(C)=C\C=C\[C@H](C)[C@H](O)[C@@H](C)[C@@H](O)[C@@H](C)[C@H](OC(C)=O)[C@@H]1C [RIFAMPIN] | inactive | inactive | – | – | – | 0.03 µg/mL (≈ 0.0365 µM) | – | – | inactive
Cc1ccc(NC(=S)N2CCN(CCN3C(=O)c4cccc5cccc(c45)C3=O)CC2)cc1 | inactive | inactive | inactive | > 64 µg/mL | inactive | > 64 µg/mL | inactive | inactive | inactive
Cc1ccc(NC(=S)N2CCN(C(=O)CN3C(=O)c4cccc5cccc(c45)C3=O)CC2)cc1 | inactive | inactive | inactive | > 64 µg/mL | inactive | 64 µg/mL (≈ 135 µM) | inactive | inactive | inactive
O=C(CCN1C(=O)c2cccc3cccc(c23)C1=O)N1CCN(C(=S)Nc2ccc(Cl)cc2)CC1 | inactive | inactive | inactive | > 64 µg/mL | inactive | 64 µg/mL (≈ 126 µM) | inactive | inactive | inactive
O=C(Nc1ccccc1)N1CCN(CCN2C(=O)c3cccc4cccc(c34)C2=O)CC1 | inactive | inactive | inactive | 8 µg/mL (≈ 18.7 µM) | inactive | 32 µg/mL (≈ 74.7 µM) | inactive | inactive | inactive
CCCCCCCNC(=S)N1CCN(CCN2C(=O)c3cccc4cccc(c34)C2=O)CC1 | inactive | inactive | inactive | > 64 µg/mL | inactive | 64 µg/mL (≈ 137 µM) | inactive | inactive | inactive
